The list is not random: actives were taken first. Their share in the collection is about 9.4%.
Mdm2 MdmX PPI = inhibitors of human Mdm2/MdmX interaction | O15151+Q00987 | SaOS-2 split-luciferase Mdm2/MdmX complementation, luminescence | inhibition, % at 8 µM | 330,000 compounds, 3% hits | AID 485346;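 active = inhibition of at least 50% at 8 µM in the primary screen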
Beta cell apopt = blocks beta cell apoptosis; INS-1E cytokine-induced death, ATP luminescence, 48 h; percent of positive-control rescue, neutral wells zero; 300,000 compounds, 0.8% hits; protection from apoptosis, % (concentration not given with the values);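 active = Every replicate reaches about 75%, or at least half do and their mean reaches it too, limit read from the data; inconclusive = At least half of replicates reach the limit but their mean does not; inactive = Under half of replicates reach the limit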;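 note: higher means more ATP so stronger rescue from cytokine killing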
SKKanGAS inh = SKKanGAS growth inhibition; AID 1662; 300,000 compounds, 1.3% hits; inhibition, % at 7.5 µM; S. pyogenes SKKanGAS, kanamycin growth, BacTiter-Glo, 6 h;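 active = mean replicate score, as percent of positive control median, at least 50; inconclusive = mean below 50 but one replicate at or above 50; inactive = mean and every replicate below 50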;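 note: strain carries kanamycin resistance gene driven by streptokinase promoter and grows in 40 µg/ml kanamycin; loss of luminescence reflects streptokinase promoter inhibition or plain growth inhibition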
Lmaj promast = inhibitors of Leishmania major promastigote growth; AID 1063; 200,000 compounds, 9% hits; inhibition, % at 10 µM; Leishmania major promastigotes, resazurin fluorescence viability; in the data active = inhibition above about 50%;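 note: promastigotes grown with compound for 44 hours at 28 °C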
T cruzi repl = blocks replication of Trypanosoma cruzi; T. cruzi beta-gal in NIH3T3, luminescence, 90 h; inhibition, % (test concentration not listed); 300,000 compounds, 1.4% hits; AID 1885;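 active = mean inhibition across valid replicates above about 55%, limit read from the data; inconclusive = mean below that limit but half or more replicates reach it; inactive = mean below it, under half of replicates reach it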;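 note: signal also drops with host cell toxicity which is not excluded here; higher percent means less beta-gal luminescence so fewer parasites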
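Incubation – ≥90 h infection period, 3 h prior cell attachment · System – NIH/3T3 fibroblasts plus reporter T. cruzi · Doses – compound pinned at 50 nL/well, DMSO · Read-out basis – percent inhibition of parasite-derived β-gal signal · Signal – luminescent β-galactosidase signal after 60 min lysis · Also added – 5000 T. cruzi trypomastigotes/well · Medium – Low-serum DMEM with 2% FBS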
CSC inhib = blocks cancer stem cells. cancer stem cell-like cells viability, luminescence. inhibition, % at 7.5 µM. 300,000 compounds, 1.1% hits; in the data active = inhibition above about 75%; inconclusive = no clear call, values can overlap the other calls; tested in HMLE shEcad cells
A number is an active result; – = inactive; ? = inconclusive; · = no result shown.

SMILES	Mdm2 MdmX PPI	Beta cell apopt	SKKanGAS inh	Lmaj promast	T cruzi repl	CSC inhib
CCOC(=O)c1c(C)oc2c1c(C(c1ccncc1)N1CCOCC1)c(O)c1ccccc12 (stereo not given)	–	–	·	73	·	–
O=S(=O)(NC1CCCCC1Sc1ncccn1)c1ccccc1 (stereo not given)	–	–	–	65	–	–
CCCOc1ccc(Br)cc1CSC(=N)N	–	98.9	–	–	–	–
O=C(Nc1cccc2ccccc12)NC1CCCCC1	–	–	–	·	–	–
c1ccc(NNC2=NCCCCC2)cc1	–	–	–	·	–	84
CCN1C(=O)C(CC(=O)Nc2ccc(OC)cc2)N(CCN2CCOCC2)C1=S (stereo not given)	–	–	–	·	–	–
Cc1cc(C(=O)CSc2ncn[nH]2)c(C)n1-c1cccc(S(=O)(=O)N2CCOCC2)c1	–	–	–	59.1	–	–
CCOc1cc(N2CCOCC2)c(OCC)cc1NC(=O)COc1ncnc2ccccc12	–	–	–	–	–	–
COc1cc(CN2CCCC(CO)(Cc3cccc(Cl)c3)C2)cc(OC)c1O (stereo not given)	–	·	–	·	–	–
CCOC(=O)c1ccc(NC(=O)CSc2nnc(CCc3ccc(C)o3)n2-c2ccccc2)cc1	–	–	–	51.6	–	–
CC(=O)c1ccc(N2CCN(C(=O)c3nn(C)c4c3CS(=O)(=O)c3ccccc3-4)CC2)cc1	–	–	–	·	–	–
CC(C)n1cc(CN2CCCC(CNS(=O)(=O)c3cccc4cccnc34)C2)cn1 (stereo not given)	–	·	–	·	64	–
S=C(NCCCN1CCOCC1)N1CCN(c2ccccc2)CC1	–	–	–	·	–	–
CCc1nnc(NS(=O)(=O)c2ccc(NC(=S)NC(=O)c3ccc(OC)cc3)cc2)s1	–	–	–	55.0	–	–
CCN(CC(O)CON=C1c2ccccc2-c2ccccc21)S(=O)(=O)c1ccc(Cl)cc1 (stereo not given)	–	–	–	100	62	–
CCOc1c(Br)cc(C(N)=O)cc1OC	–	–	–	–	–	–
COCCn1c(N)c(C(=S)NC(=O)c2cccs2)c(=O)[nH]c1=O	–	–	–	·	–	–
COc1cc2c(cc1OC)CN(C(=O)C1CCCN1S(=O)(=O)c1ccc(F)cc1)CC2 (stereo not given)	–	–	–	·	–	–
NS(=O)(=O)c1ccc(Nc2nc(-c3cccc([N+](=O)[O-])c3)cs2)cc1	–	–	–	–	58	–
COc1ccc(Cl)cc1N(CC(=O)N/N=C/c1ccc(OC(C)C)cc1)S(=O)(=O)c1ccc(C)c([N+](=O)[O-])c1	–	–	–	98	–	–
O=C(c1ccc(S(=O)(=O)c2ccc(Cl)cc2)cc1)N1CCOCC1	–	–	–	–	–	–
COc1ccc(C)cc1N(C(=O)c1ccc(C#N)cc1)C1=NC(C)(C)CS1	–	–	–	·	–	–
c1nc2ccc(Cc3ccc4nc[nH]c4c3)cc2[nH]1	–	–	–	·	–	–
Cc1cccc2cc(C#N)c(N3CCC(O)CC3)nc12	–	–	–	–	–	–
Cc1onc(-c2ccccc2)c1C(=O)N/N=C/c1cc2c(cc1Br)OCO2	–	–	–	100	–	–
SMILES	Mdm2 MdmX PPI	Beta cell apopt	SKKanGAS inh	Lmaj promast	T cruzi repl	CSC inhib
Cc1ccc(NC(=O)CNc2ccccc2CN(C)C2CCCCC2)cc1	–	–	–	60.4	–	–
COc1cccc(OC)c1OCCCCN1CCC(Cc2ccccc2)CC1	–	–	–	89	–	–
COc1ccc(C(=O)c2c(-c3ccc(OC)cc3)oc3ccccc23)cc1	–	–	·	·	·	–
O=C(Cc1ccccc1)N1CCCC(c2nc(-c3ccc(S(=O)(=O)N4CCCC4)cc3)no2)C1 (stereo not given)	–	–	–	99	–	–
Cc1ccc(C(=O)N2CC(C)SC2=Nc2cccc(S(=O)(=O)N(C)C)c2)cc1 (stereo not given)	–	–	–	94.6	–	–
CC1CCC(NS(=O)(=O)c2ccc(N3CCCC3=O)cc2)CC1 (stereo not given)	–	–	–	·	–	–
Cc1cc(C)c(NC(=O)c2ccccc2C(=O)c2ccccc2)c(C)c1	–	·	–	–	–	–
COCCn1c(C)cc(C(=O)COC(=O)c2ccc([N+](=O)[O-])o2)c1C	–	–	–	75	–	–
Cc1ccc(S(=O)(=O)NCC(=O)OCC(=O)N2N=C(c3ccc(Cl)cc3)CC2c2ccco2)cc1C (stereo not given)	–	–	70	–	–	–
O=C(CN1C(=O)C(=O)N(Cc2ccco2)C1=O)NC1CCCCC1	–	–	–	–	–	–
COCCN1C(=O)c2cc(C(=O)Nc3cccc(F)c3)ccc2C1Nc1cccc(F)c1 (stereo not given)	–	–	–	–	–	–
Cc1cccc2cc(CN(Cc3ccco3)C(=O)Nc3cccc(C#N)c3)c(Cl)nc12	–	–	–	–	60	–
FC(F)(F)c1cc(-c2ccccc2)nc(-n2cc(Cl)cn2)n1	–	–	–	–	–	–
CN(Cc1ccco1)C(=O)Cn1cc(S(=O)(=O)N2CCCC2)c(S(=O)(=O)N2CCCC2)c1	–	–	–	·	–	–
CC(C)(C)NC(=O)C(c1ccccn1)N(C(=O)C1CSC(=O)C1)c1ccccc1F (stereo not given)	–	–	–	–	–	–
CCCCN1CNC(=S)N(Cc2ccccc2)C1	–	–	–	–	–	–
O=C(CC(Sc1ccc(Br)cc1)C(=O)O)c1ccc(F)cc1 (stereo not given)	–	·	–	·	72.6	·
COc1ccccc1NS(=O)(=O)c1ccc(N2CCOCC2)c(NC(=O)c2ccco2)c1	–	–	–	69	–	–
O=C(NC(=S)N1CCN(c2nc(-c3ccccc3)cs2)CC1)c1cccnc1	–	–	79	–	–	–
COc1cccc(CNC(=O)COC(=O)c2ccc(Cl)s2)c1	–	–	·	·	·	–
Cc1c(CC(=O)O)c(=O)oc2c(C)c(OCc3ccc(F)cc3Cl)ccc12	–	·	–	·	–	·
Cc1ccccc1N1CCN(Cc2nc(Cc3ccccc3)no2)CC1	–	–	–	–	–	–
COc1ccc(C(=O)COC(=O)CCN2C(=O)C3C4C=CC(C5CC45)C3C2=O)cc1 (stereo not given)	–	·	–	·	–	·
CCc1ccc(OCC(=O)NNC(=S)NC(=O)C2CCCCC2)c(Br)c1	–	–	90	·	–	–
C=CCc1cc(Cl)ccc1OCCOCCNCCOC	–	–	–	99	–	–
COc1ccc(NC(=O)CNc2ccccc2N2CCCC2=O)cc1S(=O)(=O)N1CCOCC1	–	–	·	·	·	·
COc1ccc(C(C(=O)NC2CCCCC2)N(Cc2ccco2)C(=O)c2snc(C(N)=O)c2N)cc1 (stereo not given)	–	·	–	·	–	·
C=CCn1c(SCC(=O)NCc2ccc3c(c2)OCO3)nc2scc(-c3ccccc3)c2c1=O	–	–	–	–	–	·
C=CCOc1ccc2c(c1)C(=NO)c1cc(OCC=C)ccc1-2	–	·	–	96	–	·
O=S(=O)(NC1CCN(Cc2ccccc2)CC1)c1cccc2cccnc12	–	–	–	67	–	–

Bioassay records from PubChem.
